Columns and labels:
[1] = biological target: T1, Growth hormone secretagogue receptor type 1 (Homo sapiens, UniProt Q92847); experiment: Antagonist activity at GHSR1a (unknown origin) assessed as inhibition of ghrelin-induced intracellular calcium mobilization; format: functional, cell-based
Method in brief: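 GHS-R1a-expressing cells; [Ca2+]i mobilization read. Compounds failing to raise calcium above 10% of maximal response (100% = 10^-7 M ghrelin) at 10^-5 M were treated as antagonists. […] One experiment, mean points from quadruplicate measurements.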

[2] = Retention time of the compound by LC-MS analysis; format: physicochemical
[3] = biological target: T1, Growth hormone secretagogue receptor type 1; experiment: Antagonist activity at human GSHR1a expressed in mouse LTK cells assessed as inhibition of ghrelin-induced reporter gene expression after 6 hrs by CRE/luciferase reporter gene assay; format: functional, cell-based
Method in brief: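 Mouse LTK cells stably expressing human GHS-R1a with luciferase reporter under CRE elements and CMV minimal promoter. Cells incubated 6 h with 1 µM rolipram, test compound at various concentrations and saturating ghrelin. Cells then lysed and bioluminescence read. % inhibition: ghrelin-treated cells = 0%, untreated cells = 100%. Quadruplicate points. IC50 from one experiment for weaker compounds, mean of at least two experiments for nanomolar ones.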

[4] = biological target: T1, Growth hormone secretagogue receptor type 1; experiment: Displacement of 125I-[His9]-ghrelin from human GHSR1a expressed in LLC-PK1 cells by competitive binding assay; format: cell-based
[5] = Retention time of the compound by HPLC analysis; format: physicochemical

T1 sequence (Q92847 whole entry): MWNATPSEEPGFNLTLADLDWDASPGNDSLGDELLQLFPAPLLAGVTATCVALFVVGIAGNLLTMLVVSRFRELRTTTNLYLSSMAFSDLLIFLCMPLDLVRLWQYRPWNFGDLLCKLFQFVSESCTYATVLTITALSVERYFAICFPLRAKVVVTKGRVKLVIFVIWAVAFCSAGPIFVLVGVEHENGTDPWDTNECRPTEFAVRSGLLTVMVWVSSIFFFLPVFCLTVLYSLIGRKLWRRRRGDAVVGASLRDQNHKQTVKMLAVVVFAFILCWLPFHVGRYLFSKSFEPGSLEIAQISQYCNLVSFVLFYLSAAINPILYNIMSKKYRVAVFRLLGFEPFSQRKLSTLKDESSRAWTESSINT

Compound	IC50 [1] [µM]	Retention_time [2] [min]	IC50 [3] [µM]	IC50 [4] [µM]	Retention_time [5] [min]
COc1ccc(Cn2c(CCc3ccccc3)nnc2[C@@H](Cc2c[nH]c3ccccc23)NC(=O)c2nccc3ccccc23)cc1	0.082	1.85	0.073	0.15	1.93
COc1ccc(Cn2c(CCc3ccccc3)nnc2[C@@H](Cc2c[nH]c3ccccc23)NC(=O)c2ccccn2)cc1	0.0045	–	0.006	–	–
COc1ccc(Cn2c(CCc3ccccc3)nnc2[C@H](N)Cc2c[nH]c3ccccc23)cc1	–	–	–	> 1	–
COc1ccc(Cn2c(CCc3ccccc3)nnc2[C@@H](Cc2c[nH]c3ccccc23)NC(=O)c2ccncc2)cc1	–	–	0.828	0.22	–
COc1ccc(Cn2c(CCc3ccccc3)nnc2[C@@H](Cc2c[nH]c3ccccc23)NC(=O)c2cccnc2)cc1	0.337	1.57	0.411	0.122	1.61
COc1ccc(Cn2c(CCc3ccccc3)nnc2[C@@H](Cc2c[nH]c3ccccc23)NC(=O)c2cncc(Br)c2)cc1	0.088	1.85	0.222	0.084	1.85
COc1ccc(Cn2c(CCc3ccccc3)nnc2[C@@H](Cc2c[nH]c3ccccc23)NC(=O)c2cccnc2Br)cc1	0.51	1.66	0.193	0.25	1.76
COc1ccc(Cn2c(CCc3ccccc3)nnc2[C@@H](Cc2c[nH]c3ccccc23)NC(=O)c2ccc(Cl)nc2)cc1	1.01	1.52	0.771	0.13	1.8
COc1ccc(Cn2c(CCc3ccccc3)nnc2[C@@H](Cc2c[nH]c3ccccc23)NC(=O)c2cccnc2N)cc1	0.671	1.35	0.427	0.38	1.58
COc1ccc(Cn2c(CCc3ccccc3)nnc2[C@@H](Cc2c[nH]c3ccccc23)NC(=O)c2ncccc2F)cc1	0.007	1.67	0.0088	0.003	1.73
COc1ccc(Cn2c(CCc3ccccc3)nnc2[C@@H](Cc2c[nH]c3ccccc23)NC(=O)c2cccc(F)n2)cc1	0.0021	1.67	0.0021	0.002	1.84
COc1ccc(Cn2c(CCc3ccccc3)nnc2[C@@H](Cc2c[nH]c3ccccc23)NC(=O)c2ncc(F)cc2F)cc1	0.0046	1.65	0.0028	0.004	1.82
COc1ccc(Cn2c(CCc3ccccc3)nnc2[C@@H](Cc2c[nH]c3ccccc23)NC(=O)c2cccc(C)n2)cc1	0.0054	1.74	0.0075	0.0034	1.82
COc1ccc(Cn2c(CCc3ccccc3)nnc2[C@@H](Cc2c[nH]c3ccccc23)NC(=O)c2cccc(OC)n2)cc1	0.0078	1.76	0.009	0.002	1.86
COc1ccc(Cn2c(CCc3ccccc3)nnc2[C@@H](Cc2c[nH]c3ccccc23)NC(=O)c2cccc(N)n2)cc1	0.025	1.5	0.021	0.006	1.55
COc1ccc(Cn2c(CCc3ccccc3)nnc2[C@@H](Cc2c[nH]c3ccccc23)NC(=O)c2ncccc2O)cc1	0.165	1.82	0.108	0.24	1.86
COc1ccc(Cn2c(CCc3ccccc3)nnc2[C@@H](Cc2c[nH]c3ccccc23)NC(=O)c2cccc[n+]2[O-])cc1	0.112	1.59	0.079	0.042	1.73
COc1ccc(Cn2c(CCc3ccccc3)nnc2[C@@H](Cc2c[nH]c3ccccc23)NC(=O)c2ccc(N3CCCC3)cn2)cc1	2.11	1.8	1.21	0.065	1.76
COc1ccc(Cn2c(CCc3ccccc3)nnc2[C@@H](Cc2c[nH]c3ccccc23)NC(=O)c2ncccc2C(=O)c2ccccc2)cc1	0.23	1.83	0.313	0.24	1.88
COc1ccc(Cn2c(CCc3ccccc3)nnc2[C@@H](Cc2c[nH]c3ccccc23)NC(=O)c2cc3ccccc3cn2)cc1	0.404	1.87	0.126	0.1	1.9

From ChEMBL document CHEMBL3580618, “New trisubstituted 1,2,4-triazoles as ghrelin receptor antagonists” (Bioorg Med Chem Lett, 2015)
